Source: PubChem BioAssay (several laboratories)
In the library only some 3.4% were active in any assay of this set; here they are far more common.
TMEM16A act – mouse TMEM16A channel activation, primary screen; B-score at 10 µM; Q8BHY3; HEK293 TMEM16A/YFP-H148Q/I152L, iodide quench fluorescence; stronger effect = lower value; 0.3% of 340,000 active;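 active = fluorescence-ratio B-score plate-corrected deviation score at least 3 library SD below zero, with starting fluorescence score within 5 deviations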;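 also: channel opened by trigger with iodide after compound preincubation; score built on the fluorescence ratio of max minus min over baseline; more negative score means more quench and so TMEM16A activation or potentiation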
MC4R ag barr – activates human MC4R beta-arrestin recruitment | U2OS MC4R beta-arrestin complementation, luminescence; percent of melanotan II response, DMSO zero | activation, % at 8.9 µM | 0.98% of 360,000 active;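 active = activation above a per-plate cutoff, the mean activation of sample wells on that plate plus 3 SD, cut at about 8% in these data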
Target sequence (P32245 whole entry, looked up): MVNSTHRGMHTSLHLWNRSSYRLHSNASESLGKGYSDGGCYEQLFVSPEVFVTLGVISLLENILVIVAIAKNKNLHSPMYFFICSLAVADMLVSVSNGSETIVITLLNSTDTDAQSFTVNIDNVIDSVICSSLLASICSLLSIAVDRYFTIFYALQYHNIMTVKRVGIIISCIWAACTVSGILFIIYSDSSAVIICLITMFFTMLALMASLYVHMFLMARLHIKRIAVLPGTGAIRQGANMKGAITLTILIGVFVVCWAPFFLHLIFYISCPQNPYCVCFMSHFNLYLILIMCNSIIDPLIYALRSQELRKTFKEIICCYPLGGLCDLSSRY
HTR2A ag – activates the mouse 5-HT2A serotonin receptor; P35363; CHO-K1 mHTR2A beta-arrestin complementation, luminescence; percent of 30 µM serotonin response; activation, % at 7.6 µM; 0.66% of 360,000 active;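 active = activation above a run cutoff, the mean activation of all tested compounds plus 3 SD, cut at about 14% in these data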;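 also: 0% = plate median of compound wells and 100% = 30 µM serotonin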
MIN6 prolif – induces beta-cell replication in MIN6 cells; MIN6 cells proliferation, ATPlite luminescence, 48 h; cells starved in 0.2% serum; 100% = growth in 10% serum; proliferation, % at 10 µM; 0.29% of 330,000 active; AID 2380;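 active = compounds whose signal lies at least 3.5 SD above the mean of all wells on their plate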;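 also: 0% = DMSO-treated cells in low-serum medium and 100% = 10% serum control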
ANO1 block – mouse TMEM16A channel inhibition, primary screen. normalized B-score (activity score, 25-100; higher = stronger inhibition) at 10 µM. Q8BHY3. HEK293 TMEM16A/YFP iodide influx fluorescence, ionomycin. 1.2% of 310,000 active;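 active = ratio plate-corrected score three or more library SD toward inhibition, starting fluorescence score within five deviations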;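 also: score derived from kinetic fluorescence span divided by baseline fluorescence per well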
MC4R antag cAMP – antagonists of human melanocortin 4 receptor (MC4R) | P32245 | MC4R-expressing cells, MTII-stimulated cAMP, LANCE TR-FRET | inhibition, % at 6.5 µM | 0.48% of 360,000 active | AID 540295;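 active = inhibition above its plate's cutoff, the mean of tested wells on that plate plus 3 SD, cut at about 29% in these data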;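 also: 0% = Melanotan II alone and 100% = Melanotan II plus saturating MCL0020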
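Material: human MC4R-expressing U2OS cells. Probe or stimulus: Melanotan II challenge. Dosing: 6.5 µM single dose. Times: 30-min compound, 1-h challenge, 1-h detection, room temperature. Technique: TR-FRET with Eu-cAMP and labeled anti-cAMP, 671 nm. Replication: singlicate.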
TMEM16A reconf – TMEM16A (mouse) chloride channel inhibition, re-confirmation; shares compounds with ANO1 block; HEK293 TMEM16A/YFP-H148Q, iodide quench fluorescence; ionomycin added to raise cell calcium; inhibition, % at 10 µM; 39% of 2,300 active;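 active = mean duplicate percent inhibition, scaled so buffer wells are 0 and the reference blocker 100, over three buffer SD above buffer mean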
HEK293 Ca mobil – calcium mobilization counter-screen hit for TMEM16A inhibitor series. 2% of 2,300 active. TMEM16A/YFP HEK293, Fluo4 calcium mobilization. calcium response (% of ionomycin), % at 10 µM. shares compounds with ANO1 block;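 active = duplicate-averaged calcium signal over 20% of the ionomycin maximum, relative to buffer baseline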;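 also: each well's signal is peak minus trough fluorescence divided by its pre-addition baseline; 0% = buffer wells and 100% = ionomycin wells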
YFP-HEK293 quench – parental YFP-HEK293 iodide quench counter-screen activity; ionomycin; AID 652233; 2,300 tested, under 10 active; YFP ratio F(max-min)/F0 at 10 µM; shares compounds with ANO1 block;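 active = yellow fluorescent protein signal ratio exceeding the buffer control mean by over 5 SD of those controls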;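 also: ratio is mean of duplicate wells from kinetic YFP trace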
ClC-1 rat inh – rat ClC-1 inhibition, TMEM16A specificity screen; 2,300 tested, under 10 active; shares compounds with ANO1 block; AID 652236; ratio percent, % at 10 µM; CHO ClC-1-YFP, iodide influx fluorescence quench; iodide control reads 0, buffer control 100;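 active = duplicate-mean ratio percent above the mean of iodide-only control wells, which defines zero, plus 5 of their SD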;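 also: higher percent means stronger block of ClC-1 iodide influx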
The depositor's hits bear a star; i = inactive; · = no result given.

SMILES | TMEM16A act | MC4R ag barr | HTR2A ag | MIN6 prolif | ANO1 block | MC4R antag cAMP | TMEM16A reconf | HEK293 Ca mobil | YFP-HEK293 quench | ClC-1 rat inh
CCN(CC1COc2ccccc2O1)C(=S)NC1CC2CCC1C2 (centres undefined) | i | -2 | 5 | -3 | 100* | 4 | i | i | -0.83 | -10
CC(=O)Nc1ccc(N2C(=O)CC(Sc3nc(C)cc(C)n3)C2=O)cc1 (centres undefined) | i | 0 | 4 | -5 | i | 3 | · | · | · | ·
CC1CC(C)CN(S(=O)(=O)c2ccc3c(c2)CCN3C(=O)C2CC2)C1 (centres undefined) | i | -3 | -3 | 2 | i | 0 | · | · | · | ·
Cc1ccc(CCC(=O)Nc2ccc(N(C)C)cc2)o1 | i | -1 | 5 | -2 | i | 7 | · | · | · | ·
Cc1nn(-c2ccccc2)c(C)c1NC(=O)COC(=O)c1ccc(Cl)c(S(N)(=O)=O)c1 | i | 0 | -2 | -2 | i | 8 | · | · | · | ·
COc1ccc(Cl)c(-c2cc(C(=O)Nc3ccccc3)[nH]n2)c1 | · | 2 | -5 | · | · | 1 | · | · | · | ·
CNC(=S)N(Cc1ccc(OC)cc1)C1CC(=O)N(c2ccc(Cl)cc2)C1=O (centres undefined) | i | 1 | -1 | -2 | i | 19 | 28%* | i | -0.96 | -4
COc1cc(NC(=S)NC(=O)c2ccco2)ccc1NC(=O)C(C)C | i | -4 | 5 | -2 | i | -9 | · | · | · | ·
Cc1c(C(=O)N2CCCCC2)oc2ccc(S(=O)(=O)N3CC(C)CC(C)C3)cc12 (centres undefined) | i | 0 | -4 | -4 | 25* | -2 | 21%* | i | -0.96 | -2
Cc1cccc(S(=O)(=O)Nc2nc3ccccc3nc2Nc2ccc3c(c2)OCO3)c1 | i | 1 | 1 | -3 | 25* | 19 | 20%* | i | -1 | -16
Cc1cc(=O)n2nc(N3CCCC(C(=O)NCc4ccccc4Cl)C3)sc2n1 (centres undefined) | i | 2 | -2 | -4 | i | 17 | · | · | · | ·
Cc1ccc(NC(=O)c2ccccc2NS(=O)(=O)c2ccc(F)cc2)cc1S(=O)(=O)N1CCCCC1 | i | 1 | 2 | -3 | 25* | 17 | 45%* | i | -0.9 | -16
O=C1C2C3C=CC(CC3)C2S(=O)(=O)C2C3C=CC(CC3)C12 (centres undefined) | · | 1 | -2 | · | · | 12 | · | · | · | ·
Cn1cc(CNC(=O)c2cc(COc3ccc4c(c3)CCCC4)on2)cn1 | i | -4 | -8 | -1 | 25* | -4 | i | i | -1.1 | -8
O=C(Nc1ccn(CCCN2CCN(Cc3ccc(F)cc3)CC2)c(=O)n1)OCc1ccccc1 | · | -3 | -1 | · | · | -4 | · | · | · | ·
O=c1[nH]c2ccccc2c2nc(-c3cccc(S(=O)(=O)N4CCCC4)c3)nn12 | i | -2 | -3 | 1 | i | -2 | · | · | · | ·
COc1cc(-c2noc(C)c2C#CC2(N)CCCCC2)cc(OC)c1OC | i | -1 | 11 | -3 | i | 5 | · | · | · | ·
CCc1noc(C)c1C(=O)N1CCN(S(=O)(=O)c2ccccc2C(F)(F)F)CC1 | i | 0 | -4 | 1 | · | 3 | · | · | · | ·
O=C(c1ccco1)N1CCN(CC(O)COc2ccc3oc4ccccc4c3c2)CC1 (centres undefined) | i | 1 | 14* | -4 | 25* | 10 | 21%* | i | -1.1 | 0
CC1CCN(C(=O)CSCC(=O)Nc2nc(-c3cccs3)cs2)CC1 | i | 0 | -3 | -2 | 100* | 7 | i | i | -1 | -16
Cc1ccc([C@@H]2CC=C(C(=O)O)[C@H](c3cccc(F)c3)N2S(=O)(=O)c2ccccc2C)cc1 | · | 0 | -2 | -1 | · | -2 | · | · | · | ·
O=[N+]([O-])c1ccc(NN=Cc2cccc3ccccc23)cc1 | i | 2 | -2 | · | · | 0 | · | · | · | ·
NC(=O)NC(=O)COC(=O)CCCc1c[nH]c2ccccc12 | i | 1 | 3 | -3 | 100* | 10 | i | i | -1 | -14
O=c1c(C/C=C/c2ccccc2)c(O)ccn1Cc1ccc(Cl)cc1Cl | i | -4 | -4 | -5 | 100* | 2 | i | i | -0.78 | -18
O=C(NCCCc1ccccc1)[C@@H]1Cc2ccccc2CN1 | i | 1 | -5 | -1 | i | 7 | · | · | · | ·
SMILES | TMEM16A act | MC4R ag barr | HTR2A ag | MIN6 prolif | ANO1 block | MC4R antag cAMP | TMEM16A reconf | HEK293 Ca mobil | YFP-HEK293 quench | ClC-1 rat inh
C/C(=N\NC(=O)C1(C)CC1(Br)Br)c1cccc(NC(=O)c2ccc(C)o2)c1 (centres undefined) | i | -3 | 6 | 5 | 25* | 14 | i | i | -1.1 | -6
Cc1ccc(S(=O)(=O)N2[C@@H](c3ccc(F)cc3)C(C(=O)O)=CC[C@H]2c2ccc(Cl)cc2)cc1 | i | 0 | 2 | -6 | 25* | 4 | i | i | -0.95 | -14
Cc1nn(-c2ccccc2)c(C)c1/C=N\N1CCN(c2ccc(Cl)cc2)CC1 | i | 0 | 6 | -2 | 25* | 15 | i | i | -1.1 | -10
CCN(C(=O)C1CCCN(c2ncnc3c2nc2n3CCCCC2)C1)c1cccc(Cl)c1 (centres undefined) | i | -2 | -6 | -5 | 25* | -2 | i | i | -0.88 | -2
CCc1ccc(-c2c(C)sc(NC(C)=O)c2C(N)=O)cc1 | i | -1 | 0 | -1 | i | -26 | · | · | · | ·
O=C(O)c1ccc([N+](=O)[O-])c(CS(=O)(=O)c2ccc(Cl)cc2)c1 | i | -2 | 2 | 0 | i | 7 | · | · | · | ·
COCCN1C(=O)COc2ccccc2C1C(=O)NC(C)(C)C (centres undefined) | · | · | 3 | · | · | · | · | · | · | ·
CN(CCc1ccccc1)C(=O)CCc1nnc(Cc2ccc3c(c2)OCO3)o1 | i | -3 | -4 | 4 | i | 2 | · | · | · | ·
CS(=O)(=O)N(CC(=O)NC1CCCCC1)Cc1ccc(F)cc1 | i | -2 | 2 | 2 | i | 19 | · | · | · | ·
CC(NC(=O)c1ccccc1Br)c1nnc(SCC(=O)NC2=NCCS2)n1C (centres undefined) | i | 0 | 1 | 0 | i | 1 | · | · | · | ·
COc1ccc(CCNc2ccncn2)cc1 | i | 2 | 6 | -2 | i | 6 | · | · | · | ·
COc1cc(-c2noc(C)c2C#Cc2ccsc2)cc(OC)c1OC | i | -1 | -1 | -7 | 100* | -30 | 28%* | i | -1.4 | -5
COc1ccc(C(=O)Oc2ccc(/C=N/NC(=O)c3ccccc3OC)cc2[N+](=O)[O-])cc1 | i | 5 | 4 | 0 | i | -6 | · | · | · | ·
